From ChEMBL document CHEMBL1687738, “Effect of Candida glabrata FKS1 and FKS2 mutations on echinocandin sensitivity and kinetics of 1,3-beta-D-glucan synthase: implication for the existing susceptibility breakpoint” (Antimicrob Agents Chemother, 2009)
≈ marks a conversion by molar mass, not a printed value. Starred links: 1 amine or outer side, 2 acyl side, 3 side chain; linkers in the order of their positions; H or OH if unused. Positions of bridges follow the written chain, without caps; N, C: chain ends. Non-standard residues stand in square brackets, D forms with d. Residues, ends and D or L forms follow the SMILES beside them. *: point of attachment. hTyr(3S-OH,4S-OH,3'-OSO3H) = N[C@H](C(=O)O)[C@H](O)[C@@H](O)c1ccc(O)c(OS(=O)(=O)O)c1; Orn(4R-OH,5R-OH) = O=C([C@H](C[C@@H](O)[C@@H](O)N[*:3])N[*:1])[*:2]; Pro(3S-OH,4S-Me) = C[C@H]1CN[C@H](C(=O)O)[C@H]1O; X1 = CCCCCOc1ccc(-c2cc(-c3ccc(C(=O)*)cc3)no2)cc1; Gln(3R-OH) = NC(=O)C[C@@H](O)[C@H](N)C(=O)O; Hyp = O=C(O)[C@@H]1C[C@@H](O)CN1

How the values were obtained:
[1] = tested on: Nakaseomyces glabratus; experiment: Ratio of IC50 for Candida glabrata wild type 1,3-beta-glucan synthase to IC50 for Candida glabrata 1,3-beta-glucan synthase mutant
[2] = tested on: Nakaseomyces glabratus; experiment: Antifungal activity against Candida glabrata isolate 3168 expressing wild type Fks1p and Fks2p by CLSI method in presence of 50% human serum; assay type: functional
Outline: (§1)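 Broth microdilution MIC per CLSI M27-A3 in RPMI 1640 supplemented with 50% serum. Caspofungin and micafungin stocks in sterile water; anidulafungin stock in 100% DMSO; stocks kept at −86°C.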

[3] = tested on: Nakaseomyces glabratus; experiment: Antifungal activity against Candida glabrata isolate 3169 expressing Fks1p D632E mutant and wild type Fks2p by CLSI method; assay type: functional
Outline: (§2)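 Broth microdilution MIC per CLSI M27-A3 in RPMI 1640 medium without serum. Caspofungin and micafungin stocks in sterile water; anidulafungin stock in 100% DMSO; stocks kept at −86°C.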

[4] = tested on: Nakaseomyces glabratus; experiment: Antifungal activity against Candida glabrata isolate 5847 expressing Fks1p S629P mutant and wild type Fks2p by CLSI method in presence of 50% human serum; assay type: functional; outline: as §1
[5] = tested on: Nakaseomyces glabratus; experiment: Antifungal activity against Candida glabrata isolate 42971 expressing Fks1p D632Y mutant and Fks2p R1377STOP mutant by CLSI method in presence of 50% human serum; assay type: functional; outline: as §1
[6] = biological target: 1,3-beta-glucan synthase (Candida glabrata, UniProt F5BCZ9, W1375L); experiment: Inhibition of Candida glabrata isolate 5416 1,3-beta-D-glucan synthase wild type Fks1p/Fks2p W1375L mutant; set-up: species or system Nakaseomyces glabratus
Outline: (§3)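 Cells grown in YPD broth at 35°C with vigorous shaking to early stationary phase. Membrane protein extracted and glucan synthase partially purified by product entrapment. Filtration polymerization assay measured [3H]glucose incorporation into product, started by adding enzyme. Echinocandin serial dilutions spanned 0.01–10,000 ng/ml, with 1% DMSO controls for anidulafungin. IC50 from variable-slope sigmoidal fit.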

[7] = tested on: Nakaseomyces glabratus; experiment: Antifungal activity against Candida glabrata isolate 5416 expressing wild type Fks1p and Fks2p W1375L mutant by CLSI method; assay type: functional; outline: as §2
[8] = tested on: Nakaseomyces glabratus; experiment: Antifungal activity against Candida glabrata isolate 234 expressing wild type Fks1p and Fks2p F659V mutant by CLSI method; assay type: functional; outline: as §2
[9] = tested on: Nakaseomyces glabratus; experiment: Antifungal activity against Candida glabrata isolate 21900 expressing Fks1p D632G mutant and wild type Fks2p by CLSI method in presence of 50% human serum; assay type: functional; outline: as §1
[10] = biological target: 1,3-beta-glucan synthase (Candida glabrata, UniProt F5BCZ9, D666E); experiment: Inhibition of Candida glabrata isolate 42031 1,3-beta-D-glucan synthase wild type Fks1p/Fks2p D666E mutant; set-up: species or system Nakaseomyces glabratus; outline: as §3
[11] = tested on: Nakaseomyces glabratus; experiment: Antifungal activity against Candida glabrata isolate 5847 expressing Fks1p S629P mutant and wild type Fks2p by CLSI method; assay type: functional; outline: as §2
[12] = tested on: Nakaseomyces glabratus; experiment: Antifungal activity against Candida glabrata isolate 42971 expressing Fks1p D632Y mutant and Fks2p R1377STOP mutant by CLSI method; assay type: functional; outline: as §2
[13] = tested on: Nakaseomyces glabratus; experiment: Antifungal activity against Candida glabrata isolate 41026 expressing wild type Fks1p and Fks2p F659S mutant by CLSI method; assay type: functional; outline: as §2
[14] = tested on: Nakaseomyces glabratus; experiment: Antifungal activity against Candida glabrata isolate 21900 expressing Fks1p D632G mutant and wild type Fks2p by CLSI method; assay type: functional
[15] = biological target: 1,3-beta-glucan synthase (Candida glabrata, UniProt F5BCZ9, P667T); experiment: Inhibition of Candida glabrata isolate 51916 1,3-beta-D-glucan synthase wild type Fks1p/Fks2p P667T mutant; set-up: species or system Nakaseomyces glabratus; outline: as §3
[16] = tested on: Nakaseomyces glabratus; experiment: Antifungal activity against Candida glabrata isolate 5416 expressing wild type Fks1p and Fks2p W1375L mutant by CLSI method in presence of 50% human serum; assay type: functional; outline: as §1
[17] = tested on: Nakaseomyces glabratus; experiment: Antifungal activity against Candida glabrata isolate 3830 expressing wild type Fks1p and Fks2p S663P mutant by CLSI method in presence of 50% human serum; assay type: functional; outline: as §1
[18] = biological target: 1,3-beta-glucan synthase component FKS1 (Candida glabrata, UniProt E2GKZ4, D632G); experiment: Inhibition of Candida glabrata isolate 21900 1,3-beta-D-glucan synthase Fks1p D632G mutant/wild type Fks2p; set-up: species or system Nakaseomyces glabratus; outline: as §3
[19] = tested on: Nakaseomyces glabratus; experiment: Antifungal activity against Candida glabrata isolate 42031 expressing wild type Fks1p and Fks2p D666E mutant by CLSI method; assay type: functional; outline: as §2
[20] = biological target: 1,3-beta-glucan synthase (Candida glabrata, UniProt F5BCZ9, F659S); experiment: Inhibition of Candida glabrata isolate 41026 1,3-beta-D-glucan synthase wild type Fks1p/Fks2p F659S mutant; set-up: species or system Nakaseomyces glabratus; outline: as §3
[21] = biological target: 1,3-beta-glucan synthase component FKS1 (Candida glabrata, UniProt E2GKZ4, F625S); experiment: Inhibition of Candida glabrata isolate 42997 1,3-beta-D-glucan synthase Fks1p F625S mutant/wild type Fks2p; set-up: species or system Nakaseomyces glabratus; outline: as §3
[22] = tested on: Nakaseomyces glabratus; experiment: Antifungal activity against Candida glabrata isolate 31498 expressing wild type Fks1p and Fks2p F659 deletion mutant by CLSI method; assay type: functional; outline: as §2
[23] = Inhibition of Candida glabrata isolate 218 wild type 1,3-beta-D-glucan synthase; set-up: species or system Nakaseomyces glabratus; outline: as §3
[24] = tested on: Nakaseomyces glabratus; experiment: Antifungal activity against Candida glabrata isolate 41026 expressing wild type Fks1p and Fks2p F659S mutant by CLSI method in presence of 50% human serum; assay type: functional; outline: as §1
[25] = Inhibition of Candida glabrata isolate 31498 1,3-beta-D-glucan synthase wild type Fks1p/Fks2p F659 deletion mutant; set-up: species or system Nakaseomyces glabratus; outline: as §3
[26] = tested on: Nakaseomyces glabratus; experiment: Antifungal activity against Candida glabrata isolate 3169 expressing Fks1p D632E mutant and wild type Fks2p by CLSI method in presence of 50% human serum; assay type: functional; outline: as §1
[27] = tested on: Nakaseomyces glabratus; experiment: Antifungal activity against Candida glabrata isolate 51916 expressing wild type Fks1p and Fks2p P667T mutant by CLSI method; assay type: functional; outline: as §2
[28] = biological target: 1,3-beta-glucan synthase component FKS1 (Candida glabrata, UniProt E2GKZ4, D632E); experiment: Inhibition of Candida glabrata isolate 3169 1,3-beta-D-glucan synthase Fks1p D632E mutant/wild type Fks2p; set-up: species or system Nakaseomyces glabratus; outline: as §3
[29] = tested on: Nakaseomyces glabratus; experiment: Antifungal activity against Candida glabrata ATCC 90030 expressing wild type Fks1p and Fks2p by CLSI method; assay type: functional
Outline: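 Broth microdilution MIC per CLSI M27-A3 in RPMI 1640 medium, also run in RPMI 1640 with 50% serum. Wild-type control strain. Caspofungin and micafungin dissolved in sterile distilled water and anidulafungin in 100% DMSO; stock solutions stored at −86°C. Geometric means used to compare MICs.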

[30] = tested on: Nakaseomyces glabratus; experiment: Antifungal activity against Candida glabrata isolate 51916 expressing wild type Fks1p and Fks2p P667T mutant by CLSI method in presence of 50% human serum; assay type: functional; outline: as §1
[31] = tested on: Nakaseomyces glabratus; experiment: Antifungal activity against Candida glabrata isolate 42997 expressing Fks1p F625S mutant and wild type Fks2p by CLSI method; assay type: functional; outline: as §2
[32] = tested on: Nakaseomyces glabratus; experiment: Antifungal activity against Candida glabrata isolate 31498 expressing wild type Fks1p and Fks2p F659 deletion mutant by CLSI method in presence of 50% human serum; assay type: functional; outline: as §1
[33] = tested on: Nakaseomyces glabratus; experiment: Antifungal activity against Candida glabrata isolate 42031 expressing wild type Fks1p and Fks2p D666E mutant by CLSI method in presence of 50% human serum; assay type: functional; outline: as §1
[34] = tested on: Nakaseomyces glabratus; experiment: Antifungal activity against Candida glabrata isolate 218 expressing wild type Fks1p and Fks2p by CLSI method in presence of 50% human serum; assay type: functional; outline: as §1

Chain of 1,3-beta-glucan synthase (Candida glabrata, UniProt F5BCZ9, P667T) (F5BCZ9 entry or part of it P667T): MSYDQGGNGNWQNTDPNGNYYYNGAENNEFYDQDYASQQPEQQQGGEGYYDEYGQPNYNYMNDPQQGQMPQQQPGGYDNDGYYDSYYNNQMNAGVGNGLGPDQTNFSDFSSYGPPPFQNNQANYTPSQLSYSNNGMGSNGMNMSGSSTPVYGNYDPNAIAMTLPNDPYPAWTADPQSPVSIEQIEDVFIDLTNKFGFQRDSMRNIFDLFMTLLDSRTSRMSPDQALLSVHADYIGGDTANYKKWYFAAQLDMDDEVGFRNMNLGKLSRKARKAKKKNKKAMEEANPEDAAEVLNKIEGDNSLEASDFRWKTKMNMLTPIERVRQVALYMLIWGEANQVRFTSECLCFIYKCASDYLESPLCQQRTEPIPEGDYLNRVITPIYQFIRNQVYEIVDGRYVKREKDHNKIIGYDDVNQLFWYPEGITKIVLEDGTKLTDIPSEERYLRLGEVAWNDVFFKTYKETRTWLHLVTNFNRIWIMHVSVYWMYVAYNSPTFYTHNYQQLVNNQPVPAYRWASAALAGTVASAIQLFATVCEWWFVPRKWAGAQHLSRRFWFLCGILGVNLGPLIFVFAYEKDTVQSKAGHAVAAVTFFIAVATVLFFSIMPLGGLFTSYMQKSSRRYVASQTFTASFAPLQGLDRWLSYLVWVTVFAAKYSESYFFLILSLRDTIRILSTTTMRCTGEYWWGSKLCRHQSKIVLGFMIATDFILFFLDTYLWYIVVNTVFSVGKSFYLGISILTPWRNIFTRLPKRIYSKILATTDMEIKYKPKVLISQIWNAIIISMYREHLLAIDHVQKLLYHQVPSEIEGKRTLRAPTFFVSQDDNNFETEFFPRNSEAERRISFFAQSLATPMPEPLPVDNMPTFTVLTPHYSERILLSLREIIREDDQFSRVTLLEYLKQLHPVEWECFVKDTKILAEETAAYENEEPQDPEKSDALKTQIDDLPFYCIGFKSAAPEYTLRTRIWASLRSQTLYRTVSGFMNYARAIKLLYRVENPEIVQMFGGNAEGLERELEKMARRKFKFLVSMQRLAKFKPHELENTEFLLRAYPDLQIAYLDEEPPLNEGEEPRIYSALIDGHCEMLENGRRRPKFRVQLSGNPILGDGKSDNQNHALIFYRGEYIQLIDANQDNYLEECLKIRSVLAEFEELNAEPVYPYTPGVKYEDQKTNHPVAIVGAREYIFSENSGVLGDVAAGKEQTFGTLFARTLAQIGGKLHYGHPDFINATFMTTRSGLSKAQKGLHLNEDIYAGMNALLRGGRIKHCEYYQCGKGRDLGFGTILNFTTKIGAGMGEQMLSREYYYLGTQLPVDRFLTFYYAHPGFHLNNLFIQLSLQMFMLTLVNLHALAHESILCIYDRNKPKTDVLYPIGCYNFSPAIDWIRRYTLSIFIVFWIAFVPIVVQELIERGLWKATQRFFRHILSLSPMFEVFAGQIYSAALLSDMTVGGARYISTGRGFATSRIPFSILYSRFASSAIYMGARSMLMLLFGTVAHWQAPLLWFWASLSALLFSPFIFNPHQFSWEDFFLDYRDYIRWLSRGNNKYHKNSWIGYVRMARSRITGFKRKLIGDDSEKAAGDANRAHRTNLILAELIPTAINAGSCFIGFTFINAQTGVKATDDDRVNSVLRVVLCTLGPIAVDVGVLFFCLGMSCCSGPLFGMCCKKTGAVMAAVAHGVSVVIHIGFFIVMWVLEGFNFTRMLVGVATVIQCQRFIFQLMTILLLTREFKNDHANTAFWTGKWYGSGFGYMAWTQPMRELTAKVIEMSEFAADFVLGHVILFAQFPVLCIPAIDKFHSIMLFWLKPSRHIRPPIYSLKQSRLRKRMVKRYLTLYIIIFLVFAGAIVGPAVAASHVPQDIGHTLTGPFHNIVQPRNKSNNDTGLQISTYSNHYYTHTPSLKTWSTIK
Chain of 1,3-beta-glucan synthase (Candida glabrata, UniProt F5BCZ9, D666E) (F5BCZ9 entry or part of it D666E): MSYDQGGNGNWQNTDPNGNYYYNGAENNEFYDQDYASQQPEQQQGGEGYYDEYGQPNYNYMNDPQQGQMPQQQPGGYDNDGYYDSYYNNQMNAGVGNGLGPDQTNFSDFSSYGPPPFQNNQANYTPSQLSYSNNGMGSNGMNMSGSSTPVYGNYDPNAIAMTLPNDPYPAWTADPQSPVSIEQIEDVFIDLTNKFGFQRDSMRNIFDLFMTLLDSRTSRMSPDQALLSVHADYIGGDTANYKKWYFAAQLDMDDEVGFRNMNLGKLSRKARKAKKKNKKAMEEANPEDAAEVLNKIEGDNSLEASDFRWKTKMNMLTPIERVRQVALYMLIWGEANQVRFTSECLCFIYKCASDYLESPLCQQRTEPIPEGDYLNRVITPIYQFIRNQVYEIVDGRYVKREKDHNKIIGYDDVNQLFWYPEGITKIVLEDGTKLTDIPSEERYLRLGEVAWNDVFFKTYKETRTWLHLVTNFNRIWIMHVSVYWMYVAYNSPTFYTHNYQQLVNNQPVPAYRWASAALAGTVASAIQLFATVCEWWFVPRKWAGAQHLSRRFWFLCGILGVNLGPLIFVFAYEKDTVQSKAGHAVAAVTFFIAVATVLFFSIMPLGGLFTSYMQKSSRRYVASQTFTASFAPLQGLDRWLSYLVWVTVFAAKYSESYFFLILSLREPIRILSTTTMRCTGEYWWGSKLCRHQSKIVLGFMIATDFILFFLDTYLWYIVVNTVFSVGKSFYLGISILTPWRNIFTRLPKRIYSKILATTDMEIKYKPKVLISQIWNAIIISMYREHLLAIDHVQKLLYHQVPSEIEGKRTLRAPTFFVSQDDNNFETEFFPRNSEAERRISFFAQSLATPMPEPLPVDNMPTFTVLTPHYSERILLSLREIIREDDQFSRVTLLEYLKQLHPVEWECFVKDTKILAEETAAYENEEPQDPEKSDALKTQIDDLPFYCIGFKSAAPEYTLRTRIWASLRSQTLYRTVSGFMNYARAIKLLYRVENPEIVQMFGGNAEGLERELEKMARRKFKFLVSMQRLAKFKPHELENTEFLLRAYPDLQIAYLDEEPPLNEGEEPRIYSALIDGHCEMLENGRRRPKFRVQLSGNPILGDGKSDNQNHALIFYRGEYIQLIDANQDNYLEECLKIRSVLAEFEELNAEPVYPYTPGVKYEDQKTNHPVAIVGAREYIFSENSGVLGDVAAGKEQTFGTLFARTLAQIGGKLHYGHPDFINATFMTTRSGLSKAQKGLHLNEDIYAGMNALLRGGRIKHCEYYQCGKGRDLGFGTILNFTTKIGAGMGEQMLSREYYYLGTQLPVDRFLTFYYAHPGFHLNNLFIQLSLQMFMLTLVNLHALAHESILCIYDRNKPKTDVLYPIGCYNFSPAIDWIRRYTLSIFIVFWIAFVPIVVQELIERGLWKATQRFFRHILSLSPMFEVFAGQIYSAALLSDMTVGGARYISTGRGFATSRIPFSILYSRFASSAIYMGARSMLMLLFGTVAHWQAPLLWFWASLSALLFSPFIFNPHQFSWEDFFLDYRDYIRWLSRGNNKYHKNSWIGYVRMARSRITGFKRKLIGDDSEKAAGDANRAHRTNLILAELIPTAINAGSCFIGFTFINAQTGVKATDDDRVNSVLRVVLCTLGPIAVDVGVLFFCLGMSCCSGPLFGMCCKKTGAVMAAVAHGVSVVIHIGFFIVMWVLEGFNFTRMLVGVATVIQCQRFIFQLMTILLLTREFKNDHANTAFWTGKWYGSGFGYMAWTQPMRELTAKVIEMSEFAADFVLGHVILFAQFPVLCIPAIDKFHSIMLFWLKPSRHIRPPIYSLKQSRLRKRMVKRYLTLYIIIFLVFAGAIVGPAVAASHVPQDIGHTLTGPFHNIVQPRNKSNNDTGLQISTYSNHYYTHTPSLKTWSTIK

Compound	Ratio IC50 [1]	MIC [2] [µg/mL]	MIC [3] [µg/mL]	MIC [4] [µg/mL]	MIC [5] [µg/mL]	IC50 [6] [µM]	MIC [7] [µg/mL]	MIC [8] [µg/mL]	MIC [9] [µg/mL]	IC50 [10] [µM]	MIC [11] [µg/mL]	MIC [12] [µg/mL]	MIC [13] [µg/mL]	MIC [14] [µg/mL]	IC50 [15] [µM]	MIC [16] [µg/mL]	MIC [17] [µg/mL]	IC50 [18] [µM]	MIC [19] [µg/mL]	IC50 [20] [µM]	other results
CC[C@H](C)C[C@H](C)CCCCCCCCC(=O)N[C@H]1C[C@@H](O)[C@@H](NCCN)NC(=O)[C@@H]2[C@@H](O)CCN2C(=O)[C@H]([C@H](O)CCN)NC(=O)[C@H]([C@H](O)[C@@H](O)c2ccc(O)cc2)NC(=O)[C@@H]2C[C@@H](O)CN2C(=O)[C@H]([C@@H](C)O)NC1=O [CASPOFUNGIN]	267	0.12	2.52 (≈ 2.3 µM)	8	8	0.556	4 (≈ 3.66 µM)	4 (≈ 3.66 µM)	16	0.236	8 (≈ 7.32 µM)	8 (≈ 7.32 µM)	16 (≈ 14.6 µM)	4 (≈ 3.66 µM)	0.152	8	16	0.692	4 (≈ 3.66 µM)	0.973	IC50 [21]: 0.638 µM; MIC [22]: 2 µg/mL (≈ 1.83 µM); IC50 [23]: 0.00311 µg/mL (≈ 0.00284 µM); MIC [24]: 16 µg/mL; IC50 [25]: 0.1172 µg/mL (≈ 0.107 µM); MIC [26]: 8 µg/mL; MIC [27]: 2 µg/mL (≈ 1.83 µM); IC50 [28]: 0.772 µM; MIC [29]: 0.06 µg/mL (≈ 0.0549 µM); MIC [30]: 8 µg/mL; MIC [31]: 8 µg/mL (≈ 7.32 µM); MIC [32]: 8 µg/mL; MIC [33]: 8 µg/mL; MIC [34]: 0.25 µg/mL
CCCCCOc1ccc(-c2cc(-c3ccc(C(=O)N[C@H]4C[C@@H](O)[C@@H](O)NC(=O)[C@@H]5[C@@H](O)[C@@H](C)CN5C(=O)[C@H]([C@H](O)CC(N)=O)NC(=O)[C@H]([C@H](O)[C@@H](O)c5ccc(O)c(OS(=O)(=O)O)c5)NC(=O)[C@@H]5C[C@@H](O)CN5C(=O)[C@H]([C@@H](C)O)NC4=O)cc3)no2)cc1 [MICAFUNGIN] (X1-[Orn(4R-OH,5R-OH)]T[Hyp][hTyr(3S-OH,4S-OH,3'-OSO3H)][Gln(3R-OH)][Pro(3S-OH,4S-Me)]; lactam 1-C)	60	0.5	2.52 (≈ 1.98 µM)	8	8	0.0399	0.25 (≈ 0.197 µM)	1 (≈ 0.787 µM)	8	0.0698	2 (≈ 1.57 µM)	1 (≈ 0.787 µM)	4 (≈ 3.15 µM)	0.5 (≈ 0.394 µM)	0.0873	2	8	0.27	0.25 (≈ 0.197 µM)	0.84	IC50 [21]: 0.0994 µM; MIC [22]: 4 µg/mL (≈ 3.15 µM); IC50 [23]: 0.00056 µg/mL (≈ 0.000441 µM); MIC [24]: 16 µg/mL; IC50 [25]: 0.1235 µg/mL (≈ 0.0972 µM); MIC [26]: 8 µg/mL; MIC [27]: 0.4 µg/mL (≈ 0.315 µM); IC50 [28]: 0.35 µM; MIC [29]: 0.03 µg/mL (≈ 0.0236 µM); MIC [30]: 4 µg/mL; MIC [31]: 0.5 µg/mL (≈ 0.394 µM); MIC [32]: 8 µg/mL; MIC [33]: 4 µg/mL; MIC [34]: 1 µg/mL
